# Measurements: ChEMBL document CHEMBL3352624, “Vanillin-derived antiproliferative compounds influence Plk1 activity” (Bioorg Med Chem Lett, 2014)
# Calls of active or inactive are those of the source. The calls are words filed in the database; no cut-off is given here.
# Tested on: HeLa
# Test: Antiproliferative activity against human HeLa cells assessed as growth inhibition after 24 to 72 hrs
# Format: functional, cell-based
# Conditions: Homo sapiens, HeLa; read-out: EC50
# Procedure, shortened: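 HeLa cells were exposed to compound for 24–72 h, with medium-only cells as control. Surviving cells are expressed as a percentage of control cell number at 72 h. n = 3.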
row,Structure (SMILES),EC50
1,CCOc1cc(CNCc2ccncc2)ccc1OCc1ccc(Cl)cc1,2.5 µM
2,COc1cc(CNCCCN2CCOCC2)ccc1OCc1ccc(Cl)nc1,> 100 µM
3,COc1cc(CNCCNC(=O)c2cnon2)ccc1OCc1ccc(Cl)nc1,24 µM
4,COc1cc(CNCc2ccncc2)ccc1OCc1ccc([N+](=O)[O-])cc1,0.44 µM
5,COc1ccc(COc2ccc(CNCc3ccncc3)cc2OC)cc1,5 µM
6,COc1cc(CNCc2ccccn2)ccc1OCc1ccc(Cl)c(Cl)c1,13 µM
7,COc1cc(OCc2cnc(Cl)c(Cl)c2)ccc1CNCc1ccncc1,0.4 µM
8,COc1cc(CNCCc2ccc(S(N)(=O)=O)cc2)ccc1OCc1ccc(Cl)nc1,12 µM
9,COc1cc(CNCc2ccccn2)ccc1OCc1c(Cl)cccc1Cl,6.1 µM
10,COc1cc(CNCCc2ccc(F)cc2)ccc1OCc1ccc(Cl)nc1,16 µM
11,COc1cc(CNCc2ccncc2)ccc1OCc1cnc(Cl)c(Cl)c1,0.22 µM
12,COc1cc(CNCc2ccncc2)ccc1OCc1ccc(Cl)cc1Cl,3.9 µM
13,COc1cc(CNCCc2c[nH]c3ccccc23)ccc1OCc1ccc(Cl)nc1,8 µM
14,COCCNCc1ccc(OCc2ccc(Cl)nc2)c(OC)c1,97 µM
15,COc1cc(CNCc2ccccc2)ccc1OCc1ccc(Cl)nc1,90 µM
16,COc1cc(CNCC2CCCO2)ccc1OCc1ccc(Cl)nc1 (centres undefined),66 µM
17,COc1cc(CNCCNc2ccnc3cc(Cl)ccc23)ccc1OCc1ccc(Cl)nc1,2.7 µM
18,COc1cc(CNCc2cccs2)ccc1OCc1ccc(Cl)nc1,96 µM
19,COc1cc(CNCCc2ccccc2)ccc1OCc1ccc(Cl)nc1,61 µM
20,COc1cc(CNCc2ccncc2)ccc1OCc1ccc(Cl)cc1,0.89 µM
21,COc1cc(CNCCc2ccccc2F)ccc1OCc1ccc(Cl)nc1,18 µM
22,COc1cc(CNCCCN(C)C)ccc1OCc1ccc(Cl)nc1,5 µM
23,COc1cc(CNCc2ccncc2)ccc1OCc1ccc(C(F)(F)F)cc1,2.4 µM

row,Structure (SMILES),EC50
1,COc1cc(CNCc2ccncc2)ccc1OCc1ccc(Cl)nc1,0.4 µM
2,COc1ccc(CCNCc2ccc(OCC(=O)N3CCCCC3)c(OC)c2)cc1OC,87 µM
3,COc1ccc(CCNCc2ccc(OCC(=O)N3CCOCC3)c(OC)c2)cc1OC,85 µM
4,COc1cc(OCc2ccc(Cl)nc2)ccc1CNCc1ccncc1,3.3 µM
5,COc1ccc(CCNCc2ccc(OCC(=O)NC(C)(C)C)c(OC)c2)cc1OC,> 100 µM
6,COc1cc(CNCc2ccncc2)ccc1OCc1cccc(F)c1,4.8 µM
7,COc1cc(CNCc2ccccn2)ccc1OCc1ccccc1Cl,22 µM
8,COc1cc(CNCC(=O)c2ccccc2)ccc1OCc1ccc(Cl)nc1,60 µM
9,COc1cc(CNCc2cccnc2)ccc1OCc1ccc(Cl)nc1,5 µM
10,COc1cc(CNCc2ccncc2)ccc1OCc1ccc(C)cc1,5 µM
11,COc1cc(CNCc2ccncc2)ccc1OCc1ccc(Cl)c(Cl)c1,4 µM
12,COc1cc(CNCc2ccncc2)ccc1OCc1ccccc1F,5.1 µM
13,COc1cc(CNCCSc2nnnn2C)ccc1OCc1ccc(Cl)nc1,86 µM
14,COc1cc(CNCc2ccncc2)ccc1OCc1ccc(F)cc1,6.4 µM
15,COc1cc(OCc2ccc(Cl)cc2)ccc1CNCc1ccncc1,0.44 µM
16,COc1cc(CNc2nc[nH]n2)ccc1OCc1ccc(Cl)nc1,69 µM
17,COc1cc(CNCc2ccccn2)ccc1OCc1cccc(Cl)c1,18 µM
18,COc1ccc(CCNCc2ccc(OCc3cccs3)c(OC)c2)cc1OC,18 µM
19,COc1cc(CNCCc2ccncc2)ccc1OCc1ccc(Cl)nc1,55 µM
20,Clc1ccc(COc2ccc(CNCc3ccncc3)cc2)cc1,4 µM
21,COc1ccc(CCNCc2ccc(OCc3ccc(Cl)nc3)c(OC)c2)cc1OC,18 µM
22,COc1cc(CNCc2ccc3c(c2)OCO3)ccc1OCc1ccc(Cl)nc1,71 µM

# Same assay, conditions: hela
row,Structure (SMILES),EC50
1,COc1cc(CNC2CCCCC2)ccc1OCc1ccc(Cl)nc1,ND(Insoluble)
2,COc1cc(CNCc2ccc(C(=O)O)cc2)ccc1OCc1ccc(Cl)nc1,ND(Insoluble)
3,COc1ccc(CCNCc2ccc(OCc3ccc(Cl)nc3)c(OC)c2)cc1,ND(Insoluble)

# Tested on: HeLa
# Test: Induction of apoptosis in human HeLa cells assessed as increase in PARP cleavage at 33 uM after 48 hrs by Western blot analysis
# Format: functional, cell-based
# Conditions: not given
# Procedure, shortened: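 HeLa cells were harvested 48 h after compound incubation, with untreated medium controls. Western blotting against Parp detected both full-length protein and its apoptotic cleavage product.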
row,Structure (SMILES),Activity
1,COc1cc(CNCc2ccncc2)ccc1OCc1ccc(Cl)cc1,Active

# Tested on: HeLa
# Test: Induction of apoptosis in human HeLa cells assessed as caspase-3/7 activation after 48 hrs […]
# Format: functional, cell-based
# Conditions: not given
# Procedure, shortened: (§1)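 Caspase 3/7 activation in HeLa cells was read 48 h after treatment by luminescence and reported as relative RLU versus medium-only controls. n = 3, mean SD.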
row,Structure (SMILES),Activity
1,COc1cc(CNCc2ccncc2)ccc1OCc1ccc(Cl)cc1,Dose-dependent effect

# Molecular target: Serine/threonine-protein kinase PLK1 (Homo sapiens, UniProt P53350)
# Test: Inhibition of Plk1 immunoprecipitated from human HeLa cells using casein substrate after 12 to 26 hrs by autoradiography
# Format: cell-based
# Conditions: not given
# Procedure, shortened: (§2)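 HeLa cells were synchronized and incubated with compound. Plk1, Plk2 or Plk3 was then immunoprecipitated from the cells and assayed for kinase activity with casein as substrate. Activity was read by autoradiography.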
# Serine/threonine-protein kinase PLK1, sequence (P53350 whole entry): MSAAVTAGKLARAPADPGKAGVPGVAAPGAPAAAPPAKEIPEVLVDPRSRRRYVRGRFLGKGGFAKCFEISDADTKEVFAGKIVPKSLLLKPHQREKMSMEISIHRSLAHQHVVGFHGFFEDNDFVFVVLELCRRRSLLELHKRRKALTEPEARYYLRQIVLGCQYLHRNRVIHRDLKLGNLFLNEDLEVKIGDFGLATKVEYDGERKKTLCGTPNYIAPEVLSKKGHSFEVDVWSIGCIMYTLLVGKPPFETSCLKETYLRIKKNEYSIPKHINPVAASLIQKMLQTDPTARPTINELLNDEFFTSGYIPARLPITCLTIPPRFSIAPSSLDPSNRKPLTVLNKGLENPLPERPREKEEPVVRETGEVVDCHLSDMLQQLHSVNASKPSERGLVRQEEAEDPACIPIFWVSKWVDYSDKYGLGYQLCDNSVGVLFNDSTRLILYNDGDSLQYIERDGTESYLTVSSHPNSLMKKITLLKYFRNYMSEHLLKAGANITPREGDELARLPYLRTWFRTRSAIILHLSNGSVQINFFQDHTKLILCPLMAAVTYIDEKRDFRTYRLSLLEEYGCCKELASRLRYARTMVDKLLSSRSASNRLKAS
row,Structure (SMILES),IC50
1,COc1cc(CNCc2ccncc2)ccc1OCc1ccc(Cl)cc1,0.003 µM

# Molecular target: Serine/threonine-protein kinase PLK2 (Homo sapiens, UniProt Q9NYY3)
# Test: Inhibition of Plk2 immunoprecipitated from human HeLa cells using casein substrate after 12 to 26 hrs by autoradiography
# Format: cell-based
# Conditions: not given
# Procedure, shortened: as §2
# Serine/threonine-protein kinase PLK2, sequence (Q9NYY3 whole entry): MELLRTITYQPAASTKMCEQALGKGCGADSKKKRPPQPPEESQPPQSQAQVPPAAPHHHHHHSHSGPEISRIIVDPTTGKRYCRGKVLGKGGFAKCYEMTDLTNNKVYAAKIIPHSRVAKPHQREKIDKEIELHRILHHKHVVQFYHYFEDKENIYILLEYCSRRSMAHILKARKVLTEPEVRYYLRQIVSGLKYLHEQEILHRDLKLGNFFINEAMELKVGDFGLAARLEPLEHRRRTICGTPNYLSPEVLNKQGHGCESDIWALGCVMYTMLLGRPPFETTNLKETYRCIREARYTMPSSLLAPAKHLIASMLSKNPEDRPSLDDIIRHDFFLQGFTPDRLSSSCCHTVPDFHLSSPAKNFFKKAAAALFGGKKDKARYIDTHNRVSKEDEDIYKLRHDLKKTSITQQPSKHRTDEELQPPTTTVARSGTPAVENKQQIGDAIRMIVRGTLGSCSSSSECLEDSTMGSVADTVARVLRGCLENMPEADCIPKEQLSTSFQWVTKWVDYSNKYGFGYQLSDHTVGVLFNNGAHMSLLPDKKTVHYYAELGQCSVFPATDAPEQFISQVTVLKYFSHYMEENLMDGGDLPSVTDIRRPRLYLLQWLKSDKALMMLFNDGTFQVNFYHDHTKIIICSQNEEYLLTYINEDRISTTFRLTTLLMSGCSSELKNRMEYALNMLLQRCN
row,Structure (SMILES),IC50
1,COc1cc(CNCc2ccncc2)ccc1OCc1ccc(Cl)cc1,> 10 µM

# Molecular target: Serine/threonine-protein kinase PLK3 (Homo sapiens, UniProt Q9H4B4)
# Test: Inhibition of Plk3 immunoprecipitated from human HeLa cells using casein substrate after 12 to 26 hrs by autoradiography
# Format: cell-based
# Conditions: not given
# Procedure, shortened: as §2
# Serine/threonine-protein kinase PLK3, sequence (Q9H4B4 whole entry): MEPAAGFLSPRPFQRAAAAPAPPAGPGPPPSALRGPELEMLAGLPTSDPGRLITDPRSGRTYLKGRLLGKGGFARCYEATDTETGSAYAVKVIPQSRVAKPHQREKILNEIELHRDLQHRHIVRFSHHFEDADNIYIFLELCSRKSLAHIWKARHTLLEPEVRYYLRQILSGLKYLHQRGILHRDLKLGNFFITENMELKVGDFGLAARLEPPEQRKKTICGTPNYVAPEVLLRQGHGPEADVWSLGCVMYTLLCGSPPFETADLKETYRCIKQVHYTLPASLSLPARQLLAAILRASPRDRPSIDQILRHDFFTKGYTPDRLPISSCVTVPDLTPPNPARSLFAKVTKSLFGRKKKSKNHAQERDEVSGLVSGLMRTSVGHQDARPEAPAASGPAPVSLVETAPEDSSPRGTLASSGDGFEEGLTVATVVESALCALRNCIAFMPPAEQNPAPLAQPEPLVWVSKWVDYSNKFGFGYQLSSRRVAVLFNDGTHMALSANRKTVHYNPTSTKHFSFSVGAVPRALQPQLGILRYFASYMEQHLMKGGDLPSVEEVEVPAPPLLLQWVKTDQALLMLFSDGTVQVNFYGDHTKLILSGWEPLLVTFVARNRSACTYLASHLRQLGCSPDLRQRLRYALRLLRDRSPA
row,Structure (SMILES),IC50
1,COc1cc(CNCc2ccncc2)ccc1OCc1ccc(Cl)cc1,> 10 µM

# Tested on: HeLa
# Test: Induction of apoptosis in human HeLa cells assessed as caspase-3/7 activation at 1 nM to 66 uM by […]
# Format: functional, cell-based
# Conditions: TDE = time-dependent effect
# Procedure, shortened: as §1
row,Structure (SMILES),Activity
1,COc1cc(CNCc2ccncc2)ccc1OCc1ccc(Cl)cc1,tde
